The source made the active and inactive calls. No cut-off for these calls is given here. Non-standard residues stand in square brackets, D forms with d. Residues, ends and D or L forms follow the SMILES beside them. *: point of attachment. OBzl(3,5-(CF3)2) = FC(F)(F)c1cc(CO*)cc(C(F)(F)F)c1
Assays:
[1] = biological target: Substance-P receptor (Cavia porcellus) (UniProt P30547); assay: Antagonist activity at NK1 receptor in guinea pig ileum assessed as inhibition of substance P-induced muscle contraction; type: tissue-based
Substance-P receptor = Substance-P receptor (Homo sapiens, UniProt P25103); assay: Displacement of [3H]substance P from human NK1 receptor expressed in CHO cells; type: cell-based
[2] = biological target: Mu-type opioid receptor (Cavia porcellus) (UniProt P97266); assay: Agonist activity at mu opioid receptor in guinea pig ileum assessed as inhibition of electrically-stimulated muscle contraction at 1 uM; type: tissue-based
Rattus norvegicus [3] = assay: Antiallodynic activity in po dosed spinal nerve ligated Sprague-Dawley rat assessed as attenuation of SNL-induced tactile allodynia; type: functional, organism-based
Outline: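 Spinal nerve ligated rats dosed orally; tactile (von Frey) and thermal hypersensitivity compared with vehicle.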

Rattus norvegicus [4] = assay: Antiallodynic activity in intrathecally dosed spinal nerve ligated Sprague-Dawley rat assessed as attenuation of SNL-induced tactile allodynia; type: functional, organism-based
Outline: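 Spinal nerve ligated rats given intrathecal doses, expressed as µg/5 µL, with 10% DMSO/water as vehicle; tactile allodynia measured by von Frey and compared with vehicle over time.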

Rattus norvegicus [5] = assay: Antinociceptive activity in Sprague-Dawley rat assessed as […] at 10 ug/5 uL administered intrathecally; type: functional, organism-based
Outline: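 Non-injured rats given intrathecal 10 µg/5 µL in 10% DMSO/90% distilled water; hind paw withdrawal latency to radiant heat (Hargreaves) read 15 min after injection and compared with vehicle.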

Chain of Substance-P receptor (Cavia porcellus) (P30547 whole entry): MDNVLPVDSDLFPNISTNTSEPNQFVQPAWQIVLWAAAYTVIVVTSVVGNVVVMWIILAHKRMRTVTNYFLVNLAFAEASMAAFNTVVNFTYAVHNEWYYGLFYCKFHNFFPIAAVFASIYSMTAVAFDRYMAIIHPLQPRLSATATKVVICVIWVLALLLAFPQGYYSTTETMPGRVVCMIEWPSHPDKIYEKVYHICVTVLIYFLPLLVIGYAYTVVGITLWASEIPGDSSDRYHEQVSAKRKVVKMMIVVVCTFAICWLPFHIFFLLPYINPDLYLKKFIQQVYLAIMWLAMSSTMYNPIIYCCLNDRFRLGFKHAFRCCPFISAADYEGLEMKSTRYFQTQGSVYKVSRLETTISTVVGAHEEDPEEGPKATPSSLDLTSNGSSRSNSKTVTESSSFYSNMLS
Chain of Mu-type opioid receptor (Cavia porcellus) (P97266 whole entry): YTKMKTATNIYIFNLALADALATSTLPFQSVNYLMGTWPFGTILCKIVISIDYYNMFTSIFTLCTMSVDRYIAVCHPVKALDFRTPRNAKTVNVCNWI
Chain of Substance-P receptor (P25103 whole entry): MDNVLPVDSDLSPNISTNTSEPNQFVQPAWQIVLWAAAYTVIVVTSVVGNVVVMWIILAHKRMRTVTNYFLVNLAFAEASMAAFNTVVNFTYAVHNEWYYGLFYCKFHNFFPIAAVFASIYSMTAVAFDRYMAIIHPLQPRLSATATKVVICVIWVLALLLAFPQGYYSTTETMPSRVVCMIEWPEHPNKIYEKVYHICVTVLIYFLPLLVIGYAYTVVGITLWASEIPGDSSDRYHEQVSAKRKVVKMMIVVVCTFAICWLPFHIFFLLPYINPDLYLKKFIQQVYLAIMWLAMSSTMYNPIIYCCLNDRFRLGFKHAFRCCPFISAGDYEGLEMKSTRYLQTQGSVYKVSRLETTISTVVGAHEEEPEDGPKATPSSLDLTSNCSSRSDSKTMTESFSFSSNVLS

| Compound | Ke [1] | further results |
| --- | --- | --- |
| CSCC[C@H](NC(=O)[C@H](Cc1ccccc1)NC(=O)CNC(=O)[C@@H](C)NC(=O)[C@@H](N)Cc1ccc(O)cc1)C(=O)NC(C)(C)C(=O)N[C@@H](CC(C)C)C(=O)N[C@@H](Cc1c[nH]c2ccccc12)C(=O)OCc1cc(C(F)(F)F)cc(C(F)(F)F)c1 | 12 nM | Ki (Substance-P receptor): 0.12 nM |
| CSCC[C@H](NC(=O)[C@H](Cc1ccccc1)NC(=O)CNC(=O)[C@@H](C)NC(=O)[C@@H](N)Cc1ccc(O)cc1)C(=O)NC1(C(=O)N[C@@H](CC(C)C)C(=O)N[C@@H](Cc2c[nH]c3ccccc23)C(=O)OCc2cc(C(F)(F)F)cc(C(F)(F)F)c2)CCCC1 | 2 nM |  |
| CSCC[C@H](NC(=O)[C@H](Cc1ccccc1)NC(=O)CNC(=O)[C@@H](C)NC(=O)[C@@H](N)Cc1ccc(O)cc1)C(=O)N1CCC[C@@H]1C(=O)N[C@@H](CC(C)C)C(=O)N[C@@H](Cc1c[nH]c2ccccc12)C(=O)OCc1cc(C(F)(F)F)cc(C(F)(F)F)c1 | 29 nM | inhibition [2]: 25% |
| CC(C)C[C@H](NC(=O)[C@H](Cc1ccccc1)NC(=O)CNC(=O)[C@@H](C)NC(=O)[C@@H](N)Cc1ccc(O)cc1)C(=O)N[C@@H](Cc1c[nH]c2ccccc12)C(=O)OCc1cc(C(F)(F)F)cc(C(F)(F)F)c1 (H-Y[dA]GFLW-{OBzl(3,5-(CF3)2)}) | 2 nM |  |
| CSCC[C@H](NC(=O)[C@H](Cc1ccccc1)NC(=O)CNC(=O)[C@@H](C)NC(=O)[C@@H](N)Cc1ccc(O)cc1)C(=O)N[C@@H](C)C(=O)N[C@@H](CC(C)C)C(=O)N[C@@H](Cc1c[nH]c2ccccc12)C(=O)OCc1cc(C(F)(F)F)cc(C(F)(F)F)c1 (H-Y[dA]GFMALW-{OBzl(3,5-(CF3)2)}) | 380 nM |  |
| C[C@@H](NC(=O)[C@@H](N)Cc1ccc(O)cc1)C(=O)NCC(=O)N[C@@H](Cc1ccccc1)C(=O)N1CCCC1C(=O)N[C@@H](Cc1c[nH]c2ccccc12)C(=O)OCc1cc(C(F)(F)F)cc(C(F)(F)F)c1 (single isomer, unassigned) | 1.8 nM |  |
| C[C@@H](NC(=O)[C@@H](N)Cc1ccc(O)cc1)C(=O)NCC(=O)N[C@@H](Cc1ccccc1)C(=O)NCC(=O)N[C@@H](Cc1c[nH]c2ccccc12)C(=O)OCc1cc(C(F)(F)F)cc(C(F)(F)F)c1 (H-Y[dA]GFGW-{OBzl(3,5-(CF3)2)}) | 59 nM | Activity (Rattus norvegicus [3]): inactive; Activity (Rattus norvegicus [4]): Dose-dependent effect; Activity (Rattus norvegicus [5]): Active |

— ChEMBL document CHEMBL2417362, “Truncation of the peptide sequence in bifunctional ligands with mu and delta opioid receptor agonist and neurokinin 1 receptor antagonist activities” (Bioorg Med Chem Lett, 2013)
